From PubChem BioAssay
The list is not random: actives were taken first. Their share in the collection is about 2.9%.
ERAP1 inh = human ERAP1 aminopeptidase inhibitors, primary screen, biochemical, single point, plate reader; Endoplasmic reticulum aminopeptidase 1 (Homo sapiens), Q9NZ08; recombinant ERAP1, Leu-AMC fluorescence, 60 min; inhibition, % at 10.7 µM; hit rate 0.15% among 340,000; AID 652197, 2013;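 active = mean replicate inhibition of at least 30%, or all replicates individually reaching that 30% level; inactive = mean below 30% and not every replicate reaching it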;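 note: 0% = neutral control wells and 100% = L-leucinethiol positive control wells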
CAL PDZ FP-1 = untagged CAL PDZ binding inhibitors, primary screen, biochemical, fluorescence polarization, HTS | Golgi-associated PDZ and coiled-coil motif-containing protein (Homo sapiens), Q9HD26 | purified CAL PDZ, TMR-peptide fluorescence polarization, 1 h | inhibition, % at 24.9 µM | hit rate 0.92% among 300,000;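 active = mean inhibition of at least 30% with at least half of replicates also reaching 30%; inconclusive = no clear call, values can overlap the other calls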;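 note: 0% = DMSO neutral control and 100% = excess unlabeled competitor peptide PRC23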
DENV2 CPE = inhibitors of DENV2 cytopathic effect, primary screen, cell-based, plate reader, single concentration | DENV2-infected cells, cytopathic effect rescue | CPE inhibition, % at 9.99 µM | hit rate 1.7% among 350,000 | AID 651640, 2012; in the data active = CPE inhibition above about 20%, passing the limit was not always enough; inconclusive = no clear call, values can overlap the other calls; tested in BHK-21 cells;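 note: 0% = median of neutral control wells and 100% = median of positive control wells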
S100A4 inh HTS = inhibitors of S100A4-myosin IIA peptide binding, primary screen, biochemical, fluorescence polarization, TAMRA-MyoIIA peptide; hit rate 0.14% among 360,000; inhibition, % at 10.7 µM; Protein S100-A4 (Homo sapiens), P26447;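 active = mean inhibition of at least 70% across replicates, with every replicate also reaching that level; inconclusive = mean inhibition reaches 70% but some replicates fall short; inactive = mean inhibition below 70%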
Target sequence (P26447 whole entry, looked up): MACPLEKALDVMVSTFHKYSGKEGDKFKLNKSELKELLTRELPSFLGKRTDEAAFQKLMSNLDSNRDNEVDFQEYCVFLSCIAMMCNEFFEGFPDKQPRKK
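assay system = human S100A4 monomer with TAMRA-labelled myosin IIA peptide | also added = labelled myosin peptide probe, 5 nM | incubation = 5 min between mix addition and reading | control set = DMSO and TFP controls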
CAL PDZ FP-2 = CAL PDZ peptide-binding inhibitors, primary screen, biochemical, fluorescence polarization, Cer-tagged CAL PDZ, HTS. purified CAL PDZ, TMR-peptide fluorescence polarization, 1 h. Golgi-associated PDZ and coiled-coil motif-containing protein (Homo sapiens), Q9HD26. inhibition, % at 20 µM. AID 504414, 2011. hit rate 0.02% among 330,000;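 active = highest replicate inhibition of at least 40%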;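 note: plate controls were DMSO neutral control wells for no effect and unlabeled competitor peptide control wells for full effect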
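System: tagged CAL PDZ domain. Schedule: 1 h room-temperature incubation prior to read. Signal: fluorescence polarization (mP). Measure: percent inhibition from loss of millipolarization.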
SIRT5 inh = SIRT5 desuccinylase inhibitors, primary screen, biochemical, fluorescence imaging, single point, set 5; hit rate 1.1% among 330,000; NAD-dependent protein deacylase sirtuin-5, mitochondrial (Homo sapiens), Q9NXA8; Purified SirT5, succinyl-peptide AMC, trypsin-coupled fluorescence; AID 652115, 2013; inhibition, % at 15 µM; in the data active = inhibition above about 15%; inconclusive = no clear call, values can overlap the other calls
Target sequence (Q9NXA8 whole entry, looked up): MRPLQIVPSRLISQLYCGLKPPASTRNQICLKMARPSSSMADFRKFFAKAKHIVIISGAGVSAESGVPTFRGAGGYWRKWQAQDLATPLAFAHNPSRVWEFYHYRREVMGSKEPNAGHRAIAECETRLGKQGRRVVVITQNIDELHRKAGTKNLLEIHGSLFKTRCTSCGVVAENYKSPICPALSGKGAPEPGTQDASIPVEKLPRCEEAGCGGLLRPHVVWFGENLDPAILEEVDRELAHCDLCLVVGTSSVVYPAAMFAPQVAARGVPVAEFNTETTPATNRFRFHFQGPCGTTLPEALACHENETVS
* marks the source's active call; other numbers are inactive results; u = inconclusive; x = no result shown; ! = a repeat was not active.

SMILES	ERAP1 inh	CAL PDZ FP-1	DENV2 CPE	S100A4 inh HTS	CAL PDZ FP-2	SIRT5 inh
C[C@H](CO)N1C[C@H](C)[C@H](CN(C)S(=O)(=O)c2ccc(Cl)cc2)OCCCC[C@H](C)Oc2ccc(NS(=O)(=O)c3ccc(F)cc3)cc2C1=O	3	x	u	-31	x	23*
O=C(Nc1ccccc1F)N[C@@H]1CC[C@H](CCNC(=O)C2CCCCC2)O[C@H]1CO	-2	x	11	90*	x	3
O=S(=O)(O)c1cc(Cl)cc(N=Nc2ccc(O)cc2O)c1O	12	0	-11	13	1	39*
CCCCN1CC(=O)N2[C@H](c3ccc(OC)cc3)[C@@H]3C(=O)N(CC)C(=O)[C@@H]3[C@]2(Cc2ccccc2)C1=O	2	-5	-10	-3	0	27*
O=C(c1ccc2c(c1)OCO2)N1CC(=O)N2[C@H](C1)[C@H](c1ccc(C#Cc3ccccc3)cc1)[C@@H]2CO	3	x	50*	-4	x	1
COc1ccccc1C(=O)N1CCN(Cc2c[nH]c3ccccc23)CC1	-3	-4	-2	2	2	-4
CCCNC(=O)N1C[C@@H](C)[C@H](OC)CN(C)C(=O)c2cc(NS(=O)(=O)CC(F)(F)F)ccc2OC[C@@H]1C	1	x	60*	1	x	-7
CCCCN(CCCC)C(=O)/C=C/c1cccc([N+](=O)[O-])c1	x	0	x	x	0	x
CCC1(C)CC2(CCCN(CCC(O)(c3ccccc3)c3ccccc3)C2)CCO1 (stereo unspecified)	0	x	-6	1	-2	1
COc1ccc(C#Cc2cnc3c(c2)C(=O)N([C@@H](C)CO)C[C@H](C)[C@H](CN(C)C(=O)c2ccccc2F)O3)cc1	1	x	-14	4	x	4
COc1cccc(S(=O)(=O)N2CC[C@@H]3[C@@H](CO)Nc4ccc(C#Cc5ccccc5)cc4[C@@H]32)c1	3	x	-10	103*	x	6
O=c1[nH]c(=O)n(C2OC(CO)C(O)C(O)C2O)cc1F (stereo unspecified)	2	x	68*	1	x	-1
C#CCOCCOCCOCCNc1nc(N2CCN(C(=O)[C@H](CC(N)=O)n3cc(C(N)[C@@H](C)CC)nn3)CC2)nc(N2CCN(C(=O)[C@H](CCCCN)n3cc([C@@H](N)CC(N)=O)nn3)CC2)n1 (stereo partly specified)	-6	-4	-3	1	1	-2
COC(=O)c1ccc2nc(-c3cccc(Br)c3)c(Cc3ccccc3OC)n2c1	-1	x	-4	-2	x	-4
CC(C)C#Cc1ccc([C@@H]2[C@@H](CO)N3C(=O)CN(C(=O)c4ccc5c(c4)OCO5)C[C@H]23)cc1	-2	x	5	12	x	20*
COc1ccc(CN(C)C[C@H]2Oc3c(NS(=O)(=O)c4ccc(C)cc4)cccc3C(=O)N([C@@H](C)CO)C[C@H]2C)cc1	-2	x	11	-1	x	7
O=C(Nc1ccccc1)N1C[C@@H]2[C@H](c3ccccc31)[C@H](CO)N2CC1CCCC1	0	x	2	2	x	3
COc1ccc(-c2sc(Nc3ccccc3)n[n+]2-c2ccc(F)cc2)cc1Br	1	-2	u	-7	0	x
COc1cccc(CN2CC(C(=O)N(C)CC3CCOCC3)CCC2=O)c1 (stereo unspecified)	-3	7	4	-2	0	19*
Cc1c(C(=O)Nc2ccccc2)cnn1-c1ccccc1	2	-4	-5	-5	-1	-4
C[C@@H]1CCCCO[C@@H](CN(C)Cc2ccc(Cl)c(Cl)c2)[C@@H](C)CN([C@H](C)CO)C(=O)c2cc(N(C)C)ccc2O1	3	x	4	9	x	x
C[C@H](NC(=O)C[C@@H]1C[C@@H]2c3cc(NC(=O)Nc4ccc(C(F)(F)F)cc4)ccc3O[C@@H]2[C@@H](CO)O1)c1ccccc1	1	x	2	85*	x	x
C[C@@H]1CN([C@H](C)CO)C(=O)c2cccc(NC(=O)c3nc4ccccc4s3)c2O[C@H]1CN(C)Cc1ccc(C(F)(F)F)cc1	-1	x	1	-3	x	20*
O=C(NCc1ccc(F)cc1)C1CC(=O)N(C2CCCCC2)C1 (stereo unspecified)	-3	-3	-3	-11	-4	31*
O=C(Nc1ccc(C(F)(F)F)cc1)N1C[C@@H]2N[C@H](C1)C2c1ccc(-c2cccc(F)c2)cc1 (stereo partly specified)	-4	x	u	-3	x	15*!
SMILES	ERAP1 inh	CAL PDZ FP-1	DENV2 CPE	S100A4 inh HTS	CAL PDZ FP-2	SIRT5 inh
CCCNC(=O)N1CCC2(CC1)CN(Cc1ccccn1)[C@@H](CO)c1c2c2ccc(OC)cc2n1C	-2	x	71*	-5	x	1
Cc1ccc(S(=O)(=O)Nc2ccc3c(c2)C(=O)N([C@H](C)CO)C[C@H](C)[C@H](CN(C)S(=O)(=O)c2ccc(C)cc2)OCCCC[C@@H](C)O3)cc1	-5	x	-5	-4	x	2
C[C@H]1CN([C@@H](C)CO)C(=O)c2cccc(NS(=O)(=O)c3ccc(F)cc3)c2O[C@@H]1CN(C)C(=O)Nc1ccc(F)cc1	-2	x	11	-9	x	-3
CN(CC(=O)Nc1ccc(S(N)(=O)=O)cc1)Cc1ccccc1F	-3	2	11	14	0	21*
C[C@@H]1CN([C@H](C)CO)S(=O)(=O)c2ccc(C#CC(C)(C)O)cc2O[C@@H]1CN(C)Cc1ccc(-c2ccccc2)cc1	3	x	-6	1	x	20*
CC(SC(=S)N1CCCC1)C(=O)O (stereo unspecified)	1	0	0	-5	0	20*
C[C@@H]1CN([C@H](C)CO)C(=O)c2cc(NC(=O)Nc3cccc4ccccc34)ccc2O[C@@H]1CN(C)C(=O)Nc1ccc(F)cc1	0	x	25*	-9	x	1
CNC[C@@H]1Oc2ncc(Br)cc2C(=O)N([C@@H](C)CO)C[C@H]1C	-2	x	-2	-11	x	-2
COCC(=O)N(C)C[C@H]1N[C@@](Cc2ccccc2)(C(=O)OC)[C@H]2C(=O)N(C)C(=O)[C@@H]12	x	-1	0	-1	-1	-3
O=C(C[C@@H]1C=C[C@@H](NC(=O)CN2CCOCC2)[C@@H](CO)O1)NCc1cccc(F)c1	2	x	-3	14	x	2
Cc1ccc(S(=O)(=O)N(C)C[C@@H]2OCCCC[C@H](C)Oc3ccc(NS(=O)(=O)c4ccccc4)cc3C(=O)N([C@H](C)CO)C[C@@H]2C)cc1	3	x	-3	9	x	21*
